# How the values were obtained:
# [1] = test system: E. coli KA780; test: Broth microdilution MIC and MBC; assay type: cell-based; conditions: Escherichia coli; for MIC: KA780, 24 h; for MBC: KA780, read-out: MBC/MIC
# [2] = test system: C. tropicalis KA205; test: Broth microdilution MIC and MFC; assay type: cell-based; conditions: Candida tropicalis; for MIC: KA205, 24 h; for MFC: KA205, read-out: MFC/MIC
# [3] = test system: E. faecalis KA247; test: Agar well-diffusion, inhibition zone; assay type: cell-based, Enterococcus faecalis; conditions: Enterococcus faecalis, KA247, read-out: Average diameter of inhibition zone (ZI)
# Summary of the method: (§1)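 Clinical MDR isolates from complicated UTI patients. Suspensions were made in Tryptic Soya and Sabouraud broths from subcultures on Tryptic Soya and Sabouraud agar plates. Agar well diffusion followed CLSI guidelines, with test compounds applied at 10 μM in DMSO. Fosfomycin and fluconazole were positive controls and DMSO the negative control. Zone diameters were read in mm, in triplicate.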
# [4] = test system: P. mirabilis KA320; test: Broth microdilution MIC and MBC; assay type: cell-based; conditions: Proteus mirabilis; for MIC: KA320, 24 h; for MBC: KA320, read-out: MBC/MIC
# [5] = test system: S. aureus KA112; test: Broth microdilution MIC and MBC; assay type: cell-based; conditions: Staphylococcus aureus; for MIC: KA112, 24 h; for MBC: KA112, read-out: MBC/MIC
# [6] = test system: P. mirabilis KA320; test: Agar well-diffusion, inhibition zone; assay type: cell-based, Proteus mirabilis; conditions: Proteus mirabilis, KA320, read-out: Average diameter of inhibition zone (ZI)
# Summary of the method: as §1
# [7] = test system: C. tropicalis KA205; test: Agar well-diffusion, inhibition zone; assay type: cell-based, Candida tropicalis; conditions: Candida tropicalis, KA205, read-out: Average diameter of inhibition zone (ZI)
# Summary of the method: as §1
# [8] = test system: E. coli KA780; test: Agar well-diffusion, inhibition zone; assay type: cell-based, Escherichia coli; conditions: Escherichia coli, KA780, read-out: Average diameter of inhibition zone (ZI)
# Summary of the method: as §1
# [9] = test system: C. albicans KA205; test: Broth microdilution MIC and MFC; assay type: cell-based; conditions: Candida albicans; for MIC: KA205, 24 h; for MFC: KA205, read-out: MFC/MIC
# [10] = test system: E. faecalis KA247; test: Broth microdilution MIC and MBC; assay type: cell-based; conditions: Enterococcus faecalis, KA247, 24 h
# [11] = test system: S. aureus KA112; test: Agar well-diffusion, inhibition zone; assay type: cell-based, Staphylococcus aureus; conditions: Staphylococcus aureus, KA112, read-out: Average diameter of inhibition zone (ZI)
# Summary of the method: as §1
# [12] = test system: C. albicans KA205; test: Agar well-diffusion, inhibition zone; assay type: cell-based, Candida albicans; conditions: Candida albicans, KA205, read-out: Average diameter of inhibition zone (ZI)
# Summary of the method: as §1
# [13] = test system: fungal isolates; test: Broth microdilution MIC/MFC, fungal panel; assay type: cell-based
compound,measurement,setting,value
"O=[N+]([O-])c1ccc(-c2nn(-c3ccccc3)c3sc(NC(c4cccs4)P(=O)(Oc4ccccc4)Oc4ccccc4)nc23)cc1 (centres unmarked) [Compound 6a, Diphenyl(((3-(4-nitrophenyl)-1-phenyl-1H-pyrazolo[4,3-d]thiazol-5-yl)amino)(thiophen-2-yl)methyl)phosphonate]",MIC,[1],1 µg/mL
same,MBC,[1],0.5 µg/mL
same,MIC,[2],0.5 µg/mL
same,MFC,[2],1 µg/mL
same,zone of inhibition at 10 µM,[3],18 ± 0.74 mm
same,MIC,[4],2 µg/mL
same,MBC,[4],1 µg/mL
same,MIC,[5],1 µg/mL
same,MBC,[5],1 µg/mL
same,zone of inhibition at 10 µM,[6],18 ± 0.5 mm
same,zone of inhibition at 10 µM,[7],20 ± 0.2 mm
same,zone of inhibition at 10 µM,[8],19 ± 0.66 mm
same,MIC,[9],0.5 µg/mL
same,MFC,[9],0.5 µg/mL
same,MIC,[10],2 µg/mL
same,zone of inhibition at 10 µM,[11],19 mm
same,zone of inhibition at 10 µM,[12],20 ± 0.89 mm
"CCOP(=O)(OCC)C(Nc1nc2c(-c3ccc([N+](=O)[O-])cc3)nn(-c3ccccc3)c2s1)c1ccc(N(C)C)cc1 (centres unmarked) [Compound 4, Diethyl((4-(dimethylamino)phenyl)((3-(4-nitrophenyl)-1-phenyl-1H-pyrazolo[4,3-d]thiazol-5-yl)amino)methyl)phosphonate]",MIC,[1],8 µg/mL
same,MBC,[1],1 µg/mL
same,MIC,[2],2 µg/mL
same,MFC,[2],1 µg/mL
same,zone of inhibition at 10 µM,[3],16 ± 0.8 mm
same,MIC,[4],16 µg/mL
same,MBC,[4],1 µg/mL
same,MFC,[13],1 to 2 µg/mL
same,MIC,[5],8 µg/mL
same,MBC,[5],2 µg/mL
same,zone of inhibition at 10 µM,[6],16 ± 0.34 mm
same,zone of inhibition at 10 µM,[7],16 ± 0.54 mm
same,zone of inhibition at 10 µM,[8],17 ± 0.54 mm
same,MIC,[9],2 µg/mL
same,MFC,[9],0.5 µg/mL
same,MIC,[10],16 µg/mL
same,zone of inhibition at 10 µM,[11],17 mm
same,zone of inhibition at 10 µM,[12],16 ± 0.67 mm
"CCOP(=O)(OCC)C(Nc1nc2c(-c3ccc([N+](=O)[O-])cc3)nn(-c3ccccc3)c2s1)c1ccc(Cl)cc1 (centres unmarked) [Compound 3, Diethyl((4-chlorophenyl)((3-(4-nitrophenyl)-1-phenyl-1H-pyrazolo[4,3-d]thiazol-5-yl)amino)methyl)phosphonate]",MIC,[1],1 µg/mL
same,MBC,[1],1 µg/mL
same,MIC,[2],1 µg/mL
same,MFC,[2],0.5 µg/mL
same,zone of inhibition at 10 µM,[3],18 ± 0.05 mm
same,MIC,[4],2 µg/mL
same,MBC,[4],1 µg/mL
same,MFC,[13],0.5 to 1 µg/mL
same,MIC,[5],1 µg/mL
same,MBC,[5],2 µg/mL
same,zone of inhibition at 10 µM,[6],17 ± 0.71 mm
same,zone of inhibition at 10 µM,[7],17 ± 0.48 mm
same,zone of inhibition at 10 µM,[8],19 ± 0.14 mm
same,MIC,[9],1 µg/mL
same,MFC,[9],1 µg/mL
same,MIC,[10],2 µg/mL
same,zone of inhibition at 10 µM,[11],18 ± 0.31 mm
same,zone of inhibition at 10 µM,[12],17 ± 0.88 mm

# Source: paper PMC10685179 (RSC Advances, 2023)
